Measurements from different studies.
Each line is one published result; the experiments were not run side by side.
Target: Receptor-interacting serine/threonine-protein kinase 2 (RIPK2, Homo sapiens, UniProt O43353)

Compound	observed	action	technique	tested at	measurement	result
FC(F)(F)Oc1cccc(-c2cnc3ccc(-c4ccncc4)nn23)c1	enzyme activity	inhibitor	radiometric	1 µM	activity vs control	32%
CC(=O)N1CCC(c2ccc(C(=O)NC(=N)N)cc2C(F)(F)F)CC1	cell-free assay		competition with immobilised ligand	1 µM	remaining binding	100%
FC(F)c1nc2ccccc2n1-c1nc(N2CCOCC2)nc(N2CCOCC2)n1	enzyme activity	inhibitor		10 µM	remaining activity	89%
CN1CCN(c2cnc3c(C4CCN(C(=O)c5ccc(OC(F)(F)F)cc5N)CC4)ncnc3c2)CC1	cell-free assay		competition with immobilised ligand	1 µM	remaining binding	100%
O=C1Nc2ccc(Cl)cc2C1=Cc1cc(Cl)c(O)c(Cl)c1	cell-free assay			0.5 µM	remaining signal	50.2%
COc1cc(Cl)c(C(=O)N[C@@H](CN[C@H]2CC[C@@H](N)CC2)Cc2ccc(C#N)cc2)cc1-c1ccc(CN[C@H](C)c2ccc(C)cc2)o1	enzyme activity	inhibitor		1 µM	remaining activity	100%
CNC(=O)c1cc2c(Oc3ccc(NC(=O)C4(C(=O)Nc5ccc(F)cc5)CC4)cc3)ccnc2cc1OC	enzyme activity	inhibitor	radiometric	1 µM	inhibition	74%
NS(=O)(=O)c1cc(NC(=O)C2(c3ccccc3Cl)CC2)ccc1Oc1cccc(Cl)c1	cell-free assay		competition with immobilised ligand	1 µM	remaining binding	93%
COc1cc2ncnc(Nc3ccc(Oc4ccccc4)cc3)c2cc1OC	cell-free assay			0.5 µM	remaining signal	55.5%
C[C@H](c1ccc(F)cc1)N(Cc1cccc(C(=O)O)c1)C(=O)c1cnc2ccccc2c1	cell-free assay		competition with immobilised ligand	1 µM	remaining binding	82%
Cc1sc(C(=O)NC2COC2)cc1-n1cc(NC(=O)Nc2c(F)cccc2Cl)cn1	enzyme activity	inhibitor		10 µM	remaining activity	89.3%
CCN(CC)CCNC(=O)c1c(C)[nH]c(/C=C2\C(=O)Nc3ccc(F)cc32)c1C	enzyme activity	inhibitor		10 µM	inhibition	24%
CC(C)(O)[C@H]1CC[C@H](Nc2ccc3ncc(-c4cccc(C(F)(F)F)c4)n3n2)CC1	enzyme activity	inhibitor		1 µM	remaining activity	28.1%
O=C1NC(=O)c2cc(Nc3ccc(F)cc3)c(Nc3ccc(F)cc3)cc21	cell-free assay			0.5 µM	remaining signal	95%
Cc1cnc(NC2CCOCC2)nc1-n1cnc(C(=O)NC(CN)c2cc(F)cc(Cl)c2)c1 (centres unmarked)	enzyme activity	inhibitor	radiometric	1 µM	remaining activity	90%
CC(=O)c1c(NS(C)(=O)=O)c2cc(-c3ccc(Cl)cc3)c(-c3ccc(Cl)cc3Cl)nc2n(C)c1=O	cell-free assay		competition with immobilised ligand	1 µM	remaining binding	96%
F[C@@H]1CCN(c2nccc(-c3cnn4ncccc34)n2)C1	binding			1 µM	remaining binding	100%
Cn1cnc(Br)c1C1=CN(c2ncnc3[nH]cnc23)CCS1	enzyme activity	inhibitor	radiometric	50 nM	inhibition	16.6%
Cn1c(=O)n(-c2ccc(C(C)(C)C#N)cc2)c2c3cc(-c4cnc5ccccc5c4)ccc3ncc21	enzyme activity	inhibitor		10 µM	remaining activity	28%
CCS(=O)(=O)c1cc2cc(C[C@@](O)(CC(C)(C)c3ccc(F)cc3C(N)=O)C(F)(F)F)[nH]c2cn1	cell-free assay		competition with immobilised ligand	1 µM	remaining binding	100%
CNCc1ccc(-c2cc(-c3nc(-c4ccc(S(=O)(=O)C(C)C)cc4)cnc3N)on2)cc1	enzyme activity	inhibitor		2 µM	inhibition	26%
CN1CC(Oc2cnc(C#N)cc2-c2ccn3nc(NC(=O)C4CC4)cc3c2)C1	enzyme activity	inhibitor		1 µM	inhibition	81%
CCN(CC)c1ccc(C2=NNC(=O)CC2C)cc1[N+](=O)[O-] (centres unmarked)	enzyme activity	inhibitor		10 µM	remaining activity	91%
COc1cc(Nc2cnc(C#N)c(O[C@H](C)CN(C)C)n2)ncc1-c1cnn(C)c1	enzyme activity	inhibitor	radiometric	1 µM	remaining activity	97%
CC(C)(C)c1nc(-c2cccc(NS(=O)(=O)c3c(F)cccc3F)c2F)c(-c2ccnc(N)n2)s1	enzyme activity	inhibitor	radiometric	1 µM	remaining activity	5%
C[C@H](NC(=O)c1cnc2n1[C@](C)(Cc1ccc(C#N)cc1)C(=O)N2c1cc(Cl)c(F)c(Cl)c1)C(=O)NC1(c2ccccn2)CC1	cell-free assay		competition with immobilised ligand	1 µM	remaining binding	68%
Cc1ccc(C(=O)Nc2ccc(CN3CCN(C)CC3)c(C(F)(F)F)c2)cc1C#Cc1cnc2cccnn12	enzyme activity	inhibitor		23.5 nM	remaining activity	43%
N#CCCc1ccc2c(c1)-c1[nH]c3ccc([N+](=O)[O-])cc3c1CC(=O)N2	cell-free assay			0.5 µM	remaining signal	21.5%
CNCc1ccccc1-c1csc([C@@H](C)Nc2nc(C)nc3cc(OC)c(OC)cc23)c1	cell-free assay		competition with immobilised ligand	1 µM	remaining binding	100%
